MEKK3 PB1 HTS: MEKK3-MEK5 PB1 interaction, increase or decrease | Q99759 | bead-based flow cytometry, Alexa488-MEK5 binding to MEKK3; actives lie on both sides; 0 = blocked by unlabeled MEK5, 100 = vehicle | binding response (% of control), % at 10 µM | 290,000 tested, 1.4% active | AID 1529;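 active = binding response more than 3 SD above or below the average of its plate-row segment, actives on both sides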;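 also: Alexa488 bead fluorescence after subtracting the streptavidin-only scavenger bead signal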
WT yeast gro inh: growth inhibition of WT yeast, mitochondrial fusion screen | mitochondrial fusion phenotypic screen, WT strain | inhibition, % at 10 µM | 190,000 tested, 2.1% active; in the data active = inhibition above about 58%; tested in S. cerevisiae
ABCB1 inh: human ABCB1 inhibition, ABCG2 as counter-screen; P08183; CCRF-Adr cells, JC-1 efflux, flow cytometry; 190,000 tested, 0.067% active; AID 1326; inhibition, % at 6.6 µM; in the data active = inhibition above about 40%;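 also: 0% = vehicle and 100% = reference inhibitor; higher value means more JC-1 retained so stronger ABCB1 efflux block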
Target sequence (P08183 whole entry, looked up): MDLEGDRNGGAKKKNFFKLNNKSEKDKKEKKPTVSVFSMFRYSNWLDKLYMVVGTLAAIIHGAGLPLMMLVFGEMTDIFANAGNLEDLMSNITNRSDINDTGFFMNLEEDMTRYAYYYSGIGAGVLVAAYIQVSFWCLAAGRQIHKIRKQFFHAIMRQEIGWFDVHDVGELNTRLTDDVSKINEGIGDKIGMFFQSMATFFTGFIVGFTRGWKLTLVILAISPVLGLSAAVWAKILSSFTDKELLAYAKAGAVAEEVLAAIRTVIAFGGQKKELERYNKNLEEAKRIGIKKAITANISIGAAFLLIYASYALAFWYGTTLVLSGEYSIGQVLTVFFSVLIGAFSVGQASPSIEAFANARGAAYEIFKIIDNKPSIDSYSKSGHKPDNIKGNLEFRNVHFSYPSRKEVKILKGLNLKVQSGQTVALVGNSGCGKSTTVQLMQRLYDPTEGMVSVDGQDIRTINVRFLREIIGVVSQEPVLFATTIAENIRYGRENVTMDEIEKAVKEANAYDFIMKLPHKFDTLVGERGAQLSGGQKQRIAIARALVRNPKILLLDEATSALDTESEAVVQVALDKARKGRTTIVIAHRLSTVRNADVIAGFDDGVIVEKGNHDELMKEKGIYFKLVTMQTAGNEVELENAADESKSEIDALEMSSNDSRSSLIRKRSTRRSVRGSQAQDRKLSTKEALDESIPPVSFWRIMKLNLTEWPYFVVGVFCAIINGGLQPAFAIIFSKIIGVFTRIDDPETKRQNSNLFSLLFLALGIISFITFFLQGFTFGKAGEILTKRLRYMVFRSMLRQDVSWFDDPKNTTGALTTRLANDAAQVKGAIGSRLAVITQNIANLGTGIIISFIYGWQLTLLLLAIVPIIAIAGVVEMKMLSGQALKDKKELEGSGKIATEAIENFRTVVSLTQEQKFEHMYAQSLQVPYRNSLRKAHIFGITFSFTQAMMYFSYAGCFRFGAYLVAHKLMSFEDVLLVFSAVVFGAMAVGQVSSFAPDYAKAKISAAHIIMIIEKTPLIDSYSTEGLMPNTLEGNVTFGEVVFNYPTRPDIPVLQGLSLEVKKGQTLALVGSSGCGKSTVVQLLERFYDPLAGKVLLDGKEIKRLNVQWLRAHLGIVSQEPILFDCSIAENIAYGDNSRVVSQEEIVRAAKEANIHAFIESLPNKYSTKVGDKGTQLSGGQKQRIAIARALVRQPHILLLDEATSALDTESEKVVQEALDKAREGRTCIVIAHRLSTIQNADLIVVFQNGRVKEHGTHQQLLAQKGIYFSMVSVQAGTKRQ
ABCG2 block: human ABCG2 inhibition, ABCB1 as counter-screen; Q9UNQ0; IgMXP3 cells, JC-1 efflux, flow cytometry; inhibition, % at 6.6 µM; 190,000 tested, 0.1% active; AID 1325;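 active = inhibition above 80%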;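 also: 0% = DMSO and 100% = nicardipine control wells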
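Assay system – ABCG2 IgMXP3 and barcoded ABCB1 CCRF-Adr cell mix · Input – 3 million cells/mL in well · Reagent – JC-1 fluorescent substrate · Compound – single test compound dose, 6.6 µM final · Timing – 10 min exposure at 25 °C with rotation, no wash · Detection – flow cytometry of retained JC-1 fluorescence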
MEKK2 mut-MEK5: signal of MEK5 binding to mutant human MEKK2 PB1 domain; AID 1530; percent response, % at 10 µM; bead flow cytometry, Alexa488-MEK5 binding to MEKK2 mutant; 290,000 tested, 0.35% active; in the data active = percent response above about 24%, passing the limit was not always enough
MEKK2 WT-MEK5: raises or lowers MEK5 binding to wildtype human MEKK2 PB1 domain | binding response (% of control), % at 10 µM | bead flow cytometry, Alexa488-MEK5 binding to MEKK2 WT; actives lie on both sides | 290,000 tested, 1.1% active | Q9Y2U5; in the data active = binding response below about 67% or above about 130%
Starred values were filed as active, the others as inactive. In the library only some 3.5% were active in any assay of this set; here they are far more common.

`CN1CCCN(c2ccc([N+](=O)[O-])nc2)CC1` gave MEKK3 PB1 HTS 106, MEKK2 mut-MEK5 3 and MEKK2 WT-MEK5 108.
Screening CSc1nnc(C2CCNCC2)n1C returned MEKK3 PB1 HTS 104, WT yeast gro inh 65*, ABCB1 inh 0, ABCG2 block 1, MEKK2 mut-MEK5 5 and MEKK2 WT-MEK5 115.
CN(C)c1ccc(/C=C/C=C/c2sc3ccccc3[n+]2C)cc1 was read as MEKK3 PB1 HTS 98, MEKK2 mut-MEK5 8 and MEKK2 WT-MEK5 4.0*.
CC[C@H]1CC2CN3CCc4c([nH]c5cc(OC)ccc45)[C@](C(=O)OC)(C2)[C@H]13 was read as MEKK3 PB1 HTS 101, MEKK2 mut-MEK5 3 and MEKK2 WT-MEK5 103.
CC(C)C12CN3CCN(CC(C3)C1O)C2 (stereo unspecified) was read as WT yeast gro inh 59*, ABCB1 inh 0 and ABCG2 block 4.
Screening O=C(COC(=O)c1ccc(O)cc1)Nc1ccc(Cl)cc1C(=O)c1ccccc1 returned MEKK3 PB1 HTS 102, WT yeast gro inh 77*, ABCB1 inh 1, ABCG2 block 15, MEKK2 mut-MEK5 14 and MEKK2 WT-MEK5 99.
For Cc1oc(-c2ccccc2)nc1CN1C(=O)C(C)N=C(c2ccccc2F)c2cc(Cl)ccc21 (stereo unspecified) the results were MEKK3 PB1 HTS 112, WT yeast gro inh 80*, ABCB1 inh 3, ABCG2 block 5, MEKK2 mut-MEK5 -3 and MEKK2 WT-MEK5 101.
Screening COc1ccccc1NC(=O)c1cn(CCC#N)nc1-c1cccc(Cl)c1 returned MEKK3 PB1 HTS 106, MEKK2 mut-MEK5 4 and MEKK2 WT-MEK5 105.
`CCOC(=O)c1c(-n2c(C)cc(C=C3C(=O)NC(=S)NC3=O)c2C)sc2c1CCCC2` gave MEKK3 PB1 HTS 95, WT yeast gro inh 78*, ABCB1 inh -1, ABCG2 block -3, MEKK2 mut-MEK5 -7 and MEKK2 WT-MEK5 65.
For NC(N)=N/N=C/c1cn(-c2ccccc2)nc1-c1cccs1 the results were MEKK3 PB1 HTS 103, WT yeast gro inh 16, ABCB1 inh 0, ABCG2 block 0, MEKK2 mut-MEK5 27 and MEKK2 WT-MEK5 184*.
CCOc1ccc(C(C)=O)cc1Cn1ccsc1=N was read as MEKK3 PB1 HTS 104, MEKK2 mut-MEK5 23 and MEKK2 WT-MEK5 145*.
Screening Cc1ccc(N2C(=O)NC(=O)/C(=C\c3cc(C)n(-c4sc5c(c4C#N)CCCC5)c3C)C2=O)cc1 returned MEKK3 PB1 HTS 99, WT yeast gro inh 10, ABCB1 inh 1, ABCG2 block -1, MEKK2 mut-MEK5 4 and MEKK2 WT-MEK5 89.
CC[n+]1c(/C=C/C=C/c2ccc(N(C)C)cc2)sc2ccccc21 was read as MEKK3 PB1 HTS 95, MEKK2 mut-MEK5 12 and MEKK2 WT-MEK5 -5.0*.
Screening C/C1=C\[C@@H](C)C/C=C/[C@H]2[C@@H]3O[C@]3(C)[C@@H](C)[C@H]3[C@H](Cc4c[nH]c5ccccc45)NC(=O)[C@]32C(=O)/C=C/C(=O)[C@@H]1O returned MEKK3 PB1 HTS 104, WT yeast gro inh 71*, ABCB1 inh 1, ABCG2 block 1, MEKK2 mut-MEK5 1 and MEKK2 WT-MEK5 96.
`O=C1NC(=O)N(Cc2ccc(F)cc2)C(=O)/C1=C\c1ccc(N2CCCC2)cc1` gave MEKK3 PB1 HTS 93, MEKK2 mut-MEK5 10 and MEKK2 WT-MEK5 18*.
OC(c1ccccc1)(c1ccccc1)C1CN2CCC1CC2 (stereo unspecified) was read as MEKK3 PB1 HTS 92, WT yeast gro inh -1, ABCB1 inh 0, ABCG2 block 1, MEKK2 mut-MEK5 -11 and MEKK2 WT-MEK5 83.
`N=c1c2c(n(Cc3ccc(Cl)cc3Cl)c3c1CCC3)CCCC2` gave MEKK3 PB1 HTS 100, WT yeast gro inh 70*, ABCB1 inh 1, ABCG2 block 2, MEKK2 mut-MEK5 9 and MEKK2 WT-MEK5 107.
`COc1ccccc1-n1c(Cc2ccccc2)nc2ccccc2c1=O` gave MEKK3 PB1 HTS 100, WT yeast gro inh -24, ABCB1 inh 1, ABCG2 block 3, MEKK2 mut-MEK5 -8 and MEKK2 WT-MEK5 84.
For O=C(Nc1nc(-c2ccccc2)c(-c2ccccc2)s1)c1ccc(S(=O)(=O)N(CCCl)CCCl)cc1 the results were MEKK3 PB1 HTS 93, WT yeast gro inh -11, ABCB1 inh -2, ABCG2 block -6, MEKK2 mut-MEK5 -1 and MEKK2 WT-MEK5 93.
`CC(=O)O[C@H]1CC[C@@]2(C)[C@H](C1)C(=O)C[C@H]1[C@@H]3CC[C@@H]4[C@@H](CN5C[C@@H](C)CC[C@H]5[C@@]4(C)O)[C@@H]3C[C@@H]12` gave MEKK3 PB1 HTS 106, MEKK2 mut-MEK5 7 and MEKK2 WT-MEK5 105.
COC(=O)C(O)(c1ccc(NC(=S)NC(=O)c2ccc(Cl)cc2Cl)c(C)c1)C(F)(F)F (stereo unspecified) was read as MEKK3 PB1 HTS 107, WT yeast gro inh 75*, ABCB1 inh -1, ABCG2 block -10, MEKK2 mut-MEK5 -1 and MEKK2 WT-MEK5 97.
Screening O=c1c2ccccc2[nH]c(=S)n1-c1ccc2c(c1)OCO2 returned WT yeast gro inh 63*, ABCB1 inh 0 and ABCG2 block 2.
COC(=O)C1=C(c2cccc(OC)c2OC)C[C@@H]2CC[C@H]1N2C(=O)NCc1ccco1 was read as MEKK3 PB1 HTS 103, MEKK2 mut-MEK5 1 and MEKK2 WT-MEK5 102.
Screening CN(C)CCN(C(=O)COc1ccc(Cl)cc1)c1nc2cc3c(cc2s1)OCO3 returned MEKK3 PB1 HTS 99, MEKK2 mut-MEK5 4 and MEKK2 WT-MEK5 116.
For COc1ccc(-n2nc(C(=O)NCC(=O)N3CCC4(CC3)OCCO4)c3ccccc3c2=O)cc1Cl the results were MEKK3 PB1 HTS 95, MEKK2 mut-MEK5 0 and MEKK2 WT-MEK5 94.
For O=[N+]([O-])c1ccc(C2C3C(c4ccccc4)=NC4(CCCC4)N32)cc1 (stereo unspecified) the results were MEKK3 PB1 HTS 100, WT yeast gro inh 7, ABCB1 inh 2, ABCG2 block 0, MEKK2 mut-MEK5 2 and MEKK2 WT-MEK5 100.
For O=c1c2ccccc2nc(-c2cccs2)n1-c1ccccc1 the results were MEKK3 PB1 HTS 102, WT yeast gro inh -5, ABCB1 inh 1, ABCG2 block 37, MEKK2 mut-MEK5 -1 and MEKK2 WT-MEK5 100.
Screening CCN(C(=O)Oc1ccccc1)c1ccc(C(O)(C(=O)OC)C(F)(F)F)cc1 (stereo unspecified) returned MEKK3 PB1 HTS 95, WT yeast gro inh 4, ABCB1 inh 1, ABCG2 block 10, MEKK2 mut-MEK5 -1 and MEKK2 WT-MEK5 99.

High-throughput results deposited in PubChem by several laboratories.
